Test results published in ChEMBL document CHEMBL4627371, “Discovery of novel heat shock protein (Hsp90) inhibitors based on luminespib with potent antitumor activity” (Bioorg Med Chem Lett, 2020).

Key:
[1] = Toxicity in BALB/c nu/nu mouse xenografted with human A2780 cells assessed as mouse death at 50 mg/kg, iv administered 3 times a week for 2 weeks starting from 5 to 6 days post tumor inoculation; format: organism-based; settings: in vivo
Summary of the method: (§1)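 Human A2780 ovarian adenocarcinoma cells were cultured and implanted into BALB/c-nu/nude mice, n = 6 per group. Tumor size and volume were measured 5 or 6 days later. Compounds were suspended in 1% carboxymethyl cellulose and given intravenously. Deaths and body weight were monitored. Tumor growth inhibition = [1 − (mean treated tumor volume)/(mean control tumor volume)] × 100%.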

[2] = Toxicity in BALB/c athymic nu/nu mouse xenografted with human NCI-H1975 cells assessed as mouse death at 200 mg/kg, iv administered once a week for 3 weeks; format: organism-based; settings: in vivo, 504 h
Summary of the method: (§2)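 Athymic BALB/c-nu/nude mice bearing NCI-H1975 human lung carcinoma xenografts, n = 6 per group. Compounds were given i.v. at 200 mg/kg once weekly for three weeks. Deaths and body weight loss were recorded. Tumor growth inhibition was calculated from mean treated versus mean control tumor volumes.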

[3] = Toxicity in BALB/c nu/nu mouse xenografted with human A2780 cells assessed as effect on body weight at 50 mg/kg, iv administered 3 times a week for 2 weeks starting from 5 to 6 days post tumor inoculation; format: organism-based; settings: in vivo; summary of the method: as §1
[4] = molecular target: T1, Heat shock protein HSP90 (Homo sapiens, UniProt P07900+P08238); test: Inhibition of HSP90 ATPase activity (unknown origin); format: protein assay
[5] = system: A2780; test: Cytotoxicity against human A2780 cells assessed as cell growth inhibition; format: functional, cell-based
[6] = system: A2780; test: Antitumor activity against human A2780 cells xenografted in BALB/c nu/nu mouse assessed as tumor growth inhibition at 50 mg/kg, iv administered 3 times a week for 2 weeks starting from 5 to 6 days post tumor inoculation relative to control; format: functional; settings: read-out: TGI; summary of the method: as §1
[7] = system: NCI-H1975; test: Antitumor activity against human NCI-H1975 cells xenografted in BALB/c athymic nu/nu mouse assessed as tumor growth inhibition at 200 mg/kg, iv administered once a week for 3 weeks relative to control; format: functional; settings: 504 h, read-out: TGI; summary of the method: as §2
[8] = molecular target: T1, Heat shock protein HSP90; test: Inhibition of HSP90 (unknown origin) assessed as HER2 degradation by cell-based assay
[9] = system: HCT-116; test: Cytotoxicity against human HCT116 cells assessed as cell growth inhibition; format: functional, cell-based
[10] = Toxicity in BALB/c athymic nu/nu mouse xenografted with human NCI-H1975 cells assessed as effect on body weight at 200 mg/kg, iv administered once a week for 3 weeks; format: organism-based; settings: in vivo, 504 h; summary of the method: as §2
[11] = system: A2780; test: Antitumor activity against human A2780 cells xenografted in BALB/c nu/nu mouse assessed as tumor growth inhibition at 50 mg/kg, iv administered 3 times a week for 3 weeks starting from 5 to 6 days post tumor inoculation relative to control; format: functional; settings: read-out: TGI; summary of the method: as §1
[12] = Toxicity in BALB/c nu/nu mouse xenografted with human A2780 cells assessed as mouse death at 50 mg/kg, iv administered 3 times a week for 3 weeks starting from 5 to 6 days post tumor inoculation; format: organism-based; settings: in vivo; summary of the method: as §1
[13] = Toxicity in BALB/c nu/nu mouse xenografted with human A2780 cells assessed as effect on body weight at 50 mg/kg, iv administered 3 times a week for 3 weeks starting from 5 to 6 days post tumor inoculation; format: organism-based; settings: in vivo; summary of the method: as §1
[14] = system: NCI-H1975; test: Antitumor activity against human NCI-H1975 cells xenografted in BALB/c athymic nu/nu mouse assessed as tumor growth inhibition at 150 mg/kg, iv administered once a week for 3 weeks relative to control; settings: 504 h, read-out: TGI
[15] = Toxicity in BALB/c athymic nu/nu mouse xenografted with human NCI-H1975 cells assessed as mouse death at 150 mg/kg, iv administered once a week for 3 weeks; format: organism-based; settings: in vivo, 504 h
[16] = Toxicity in BALB/c athymic nu/nu mouse xenografted with human NCI-H1975 cells assessed as effect on body weight at 150 mg/kg, iv administered once a week for 3 weeks; format: organism-based; settings: in vivo, 504 h

With `CCNC(=O)c1noc(-c2cc(C(C)C)c(O)cc2O)c1-c1cn[nH]c1` the Activity [1] was “Non-Toxic”, the Activity [2] was “Non-Toxic” and the Activity [3] was “Non-Toxic”. For the same compound, the IC50 [4] was 469 nM, the IC50 [5] was 38 nM and the inhibition in vivo at 50 mg/kg [6] was 47.6%. For the same compound, the inhibition in vivo at 200 mg/kg [7] was 55.4%, the IC50 [8] was 13 nM and the IC50 [9] was 43 nM. The Activity [10] was “Non-Toxic”.
For `CCNC(=O)c1noc(-c2cc(C(C)C)c(O)cc2O)c1-c1cc(CO)no1`, the Activity [2] was “Non-Toxic”, the IC50 [4] was 279 nM and the inhibition in vivo at 50 mg/kg [11] was 47%. For the same compound, the Activity [12] was “Non-Toxic”, the IC50 [5] was 5 nM and the inhibition in vivo at 200 mg/kg [7] was 50.9%. The IC50 [8] was 42 nM, the IC50 [9] was 13 nM and the Activity [13] was “Non-Toxic”. The Activity [10] was “Non-Toxic”.
In the case of `CCNC(=O)c1cc(-c2c(C(=O)NCC)noc2-c2cc(C(C)C)c(O)cc2O)on1`, the Activity [2] is reported as “Non-Toxic”, the IC50 [4] is reported as 284 nM and the inhibition in vivo at 50 mg/kg [11] is reported as 52%. The Activity [12] was “Non-Toxic”, the IC50 [5] was 43 nM and the inhibition in vivo at 200 mg/kg [7] was 44%. The IC50 [8] was 28 nM, the IC50 [9] was 14 nM and the Activity [13] was “Non-Toxic”. For the same compound, the Activity [10] was “Non-Toxic”.
For `CCNC(=O)c1noc(-c2cc(C(C)C)c(O)cc2O)c1-c1ccc(CN2CCOCC2)cc1` [LUMINESPIB], the inhibition in vivo at 150 mg/kg [14] was 43.5%, the inhibition in vivo at 50 mg/kg [11] was 48% and the Activity [15] was “Non-Toxic”. For the same compound, the Activity [12] was “Non-Toxic”, the Activity [16] was “Non-Toxic” and the IC50 [5] was 6 nM. The IC50 [9] was 20 nM and the Activity [13] was “Non-Toxic”.
